Data as given in publication PMC2645950 (Journal of medicinal chemistry, 2008).
Numbering of substitutions follows the chain as printed.

Assays:
[1] = molecular target: T1, human alkyltransferase (wild type) (Homo sapiens, UniProt P16455); details: cited from earlier work
T1 sequence (P16455 1-207): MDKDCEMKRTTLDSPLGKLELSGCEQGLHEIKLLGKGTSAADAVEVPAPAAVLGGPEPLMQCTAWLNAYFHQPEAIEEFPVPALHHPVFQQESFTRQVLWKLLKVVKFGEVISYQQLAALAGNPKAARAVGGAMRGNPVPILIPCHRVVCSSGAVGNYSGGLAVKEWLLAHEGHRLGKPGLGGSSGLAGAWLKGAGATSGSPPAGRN

alkyltransferase = details: BG free base; cited from earlier work
[2] = molecular target: T2, S159A mutant alkyltransferase (Homo sapiens, UniProt P16455, S159A); experiment: Inactivation of purified S159A mutant alkyltransferase in vitro; assay type: biochemical; details: 30 min at 37°C
T2 sequence (P16455 1-207 S159A): T1 sequence (P16455 1-207) with S159A

[3] = Stability in aqueous solution; assay type: physicochemical; details: for rearrangement to N^6-substituted 2-aminoadenine in heated water: heating
HT29 cells = experiment: Sensitization of HT29 cells to killing by BCNU; assay type: cell-based, human; details: 2 h exposure prior to 40 μM BCNU; colony forming assay
Outline: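 HT29 cells in RPMI 1640 with 10% FBS. 24 h after plating, cells get test compound at varied concentrations for 2 h, then 40 μM BCNU for 2 h. Medium is then replaced with inhibitor-containing, BCNU-free medium for 16–18 h. Cells are replated at 250–1000 per 25 cm2 flask and grown 8 days. Colonies are saline-washed, stained with 0.5% crystal violet in ethanol, and counted.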

Solubility = assay type: physicochemical; details: at physiological pH
[4] = molecular target: T1, human alkyltransferase (wild type); experiment: Inactivation of purified recombinant human alkyltransferase in vitro; assay type: biochemical; details: for less effective than BG: ortho-substituted BG derivatives

**Q.** Which results are given for Nc1nc(OCc2ccccc2)c2nc[nH]c2n1 [BG, O^6-Benzylguanine]?
**A.** enhancement of inactivation of alkyltransferase by the presence of DNA [1]: 3–4 fold; rate constant for the reaction (alkyltransferase): ~600 M⁻¹ s⁻¹

**Q.** What does the source list for NCc1ccc(COc2nc(N)nc3nc[nH]c23)cc1 [Compound 1, O^6-[4-(Aminomethyl)benzyl]guanine]?
**A.** IC50 ([2]; ED50 + DNA, + DNA): 28 nM; IC50 ([2]; ED50 No DNA, no DNA): 160 nM; rearrangement to N^6-substituted 2-aminoadenine in heated water [3]: not observed

**Q.** Which “sensitizing HT29 cells to BCNU” value (HT29 cells) does the source give for NCc1cccc(COc2nc(N)nc3nc[nH]c23)c1 [Compound 2, O^6-[3-(Aminomethyl)benzyl]guanine] here?
**A.** much more effective than compound 1

**Q.** And the “rearrangement to N^6-substituted 2-aminoadenine in heated water” value [3]?
**A.** not observed

**Q.** And the “solubility relative to BG” value (Solubility)?
**A.** approx. 1000 times

**Q.** What does the source list for NCc1ccccc1COc1nc(N)nc2nc[nH]c12 [Compound 3, O^6-[2-(Aminomethyl)benzyl]guanine]?
**A.** less effective than BG [4]: > 200 fold; half life of rearrangement of 3 to 7 ([3]; aqueous solution, 37°C (0.1 M sodium phosphate buffer pH 7.4, followed by UV, first order kinetics)): 51 h

**Q.** Which “less effective than BG” value [4] does the source give for Cc1ccccc1COc1nc(N)nc2nc[nH]c12 [Compound 6, O^6-[2-(Methyl)benzyl]guanine] here?
**A.** > 200 fold

**Q.** With Nc1nc(NCc2ccccc2CO)c2[nH]cnc2n1 [Compound 7, N^6-[2-(Hydroxymethyl)benzyl]-2-aminoadenine] as the compound, how does the inhibition at 1000 µM ([4]; read-out: inhibition of alkyltransferase) read?
**A.** < 10%
